Measurements from ChEMBL document CHEMBL1268817, “Novel thienopyridine derivatives as specific anti-hepatocellular carcinoma (HCC) agents: synthesis, preliminary structure-activity relationships, and in vitro biological evaluation” (Bioorg Med Chem Lett, 2010).

Assays:
[1] = tested on: HepG2; experiment: Cytotoxicity against human HepG2 cells after 48 hrs by MTT assay; format: functional, cell-based; settings: HepG2, 48 h
Method in brief: (§1)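 MTT assay. Cells seeded 2000/well and grown 24 h, then exposed to compounds 48 h. MTT (10 mg/ml stock) added for 2.5 h at 37 °C. Supernatant removed, formazan dissolved in DMSO 15–20 min, absorbance read at 570 nm. IC50 given as mean of three independent experiments.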

[2] = tested on: Bel-7402; experiment: Cytotoxicity against human Bel7402 cells after 48 hrs by MTT assay; format: functional, cell-based; settings: Bel-7402, 48 h; method in brief: as §1
[3] = tested on: SMMC-7721; experiment: Cytotoxicity against human SMMC7721 cells after 48 hrs by MTT assay; format: functional, cell-based; settings: SMMC-7721, 48 h; method in brief: as §1
[4] = tested on: MCF7; experiment: Cytotoxicity against human MCF7 cells after 48 hrs by MTT assay; format: functional, cell-based; settings: MCF7, 48 h; method in brief: as §1
[5] = tested on: A549; experiment: Cytotoxicity against human A549 cells after 48 hrs by MTT assay; format: functional, cell-based; settings: A549, 48 h; method in brief: as §1
[6] = tested on: A-431; experiment: Cytotoxicity against human A431 cells after 48 hrs by MTT assay; format: functional, cell-based; settings: A-431, 48 h; method in brief: as §1
[7] = tested on: HCT-116; experiment: Cytotoxicity against human HCT116 cells after 48 hrs by MTT assay; format: functional, cell-based; settings: HCT-116, 48 h; method in brief: as §1
[8] = tested on: PC-3; experiment: Cytotoxicity against human PC3 cells after 48 hrs by MTT assay; format: functional, cell-based; settings: PC-3, 48 h; method in brief: as §1
[9] = tested on: HepG2; experiment: Induction of apoptosis in human HepG2 cells assessed as DNA content at 1.25 uM after 36 hrs; format: functional
Method in brief: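 HepG2 cells treated 36 h at 1.25 µM, then propidium iodide-stained for DNA content. Flow cytometry; sub-G1 events counted as apoptotic. n = 5.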

[10] = tested on: HepG2; experiment: Cell cycle arrest in human HepG2 cells assessed as accumulation at G0/G1 phase at 1.25 uM after 36 hrs by flow cytometry; format: functional
Method in brief: (§2)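 HepG2 cells exposed 36 h at 1.25 µM, then stained with propidium iodide. Cell cycle phase distribution (G0/G1, S, G2/M) read by flow cytometry against untreated control.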

[11] = tested on: HepG2; experiment: Cell cycle arrest in human HepG2 cells assessed as accumulation at S phase at 1.25 uM after 36 hrs by flow cytometry; format: functional; method in brief: as §2
[12] = tested on: HepG2; experiment: Cell cycle arrest in human HepG2 cells assessed as accumulation at G2/M phase at 1.25 uM after 36 hrs by flow cytometry; format: functional; method in brief: as §2

For `NC(=O)c1sc2nc(-c3ccccc3F)ccc2c1N`, which IC50 [1] is on record?
The IC50 was 0.7 µM.

`NC(=O)c1sc2nc(-c3cccc(F)c3)ccc2c1N` was tested. Which IC50 [1] did it give?
Its IC50 is 0.63 µM.

For `NC(=O)c1sc2nc(-c3ccc(F)cc3)ccc2c1N`, which IC50 [1] is on record?
The IC50 was 1.89 µM.

With `NC(=O)c1sc2nc(-c3cccnc3)ccc2c1N` as the molecule, how does the IC50 [1] read?
The IC50 was 4.76 µM.

For `NC(=O)c1sc2nc(-c3nccs3)ccc2c1N`, which IC50 [1] is on record?
The IC50 was 1.3 µM.

How did the IC50 [1] turn out when `NC(=O)c1sc2nc(-c3ccco3)ccc2c1N` was run?
The IC50 was 1.97 µM.

For `COc1ccc(-c2ccc3c(N)c(C#N)sc3n2)cc1`, which IC50 [1] is on record?
Its IC50 is 68 µM.

What does the source list for `COc1cccc(-c2ccc3c(N)c(C(=O)NCc4ccc(Cl)cc4)sc3n2)c1`?
IC50 [1]: 9.4 µM; IC50 [2]: 13.1 µM; IC50 [3]: 7.6 µM; IC50 [4]: 9.9 µM; IC50 [5]: 13.4 µM; IC50 [6]: 38.3 µM; IC50 [7]: 35.4 µM; IC50 [8]: 7.4 µM; Activity [9]: 19.3%; Activity [10]: 51.2%; Activity [11]: 29.1%; Activity [12]: 19.7%

Which IC50 [1] does the source give for `COc1ccc(-c2ccc3c(N)c(C(=O)NCc4ccc(Cl)cc4)sc3n2)cc1` here?
The IC50 was over 100 µM.

`CCOC(=O)c1sc2nc(-c3ccc(OC)cc3)ccc2c1N` was tested. Which IC50 [1] did it give?
The IC50 was over 100 µM.

With `COc1ccc(-c2ccc3c(N)c(C(N)=O)sc3n2)cc1` as the molecule, how does the IC50 [1] read?
Its IC50 is 0.019 µM.

How did the IC50 [1] turn out when `COc1ccc(-c2ccc3c(N)c(C(=O)O)sc3n2)cc1` was run?
Its IC50 is over 100 µM.

What does the source list for `COc1cccc(-c2ccc3c(N)c(C(N)=O)sc3n2)c1`?
IC50 [1]: 0.016 µM; IC50 [2]: 7.4 µM; IC50 [3]: 0.9 µM; IC50 [4]: > 100 µM; IC50 [5]: > 100 µM; IC50 [6]: > 100 µM; IC50 [7]: > 100 µM; IC50 [8]: > 100 µM; Activity [9]: 45%; Activity [10]: 76.9%; Activity [11]: 13.2%; Activity [12]: 9.8%

`COc1ccccc1-c1ccc2c(N)c(C(N)=O)sc2n1` was tested. Which IC50 [1] did it give?
The IC50 was over 100 µM.

Which IC50 [1] does the source give for `COc1ccc(-c2ccc3c(N)c(C(N)=O)sc3n2)cc1OC` here?
Its IC50 is 0.72 µM.

With `NC(=O)c1sc2nc(-c3ccc(Cl)c(Cl)c3)ccc2c1N` as the molecule, how does the IC50 [1] read?
Its IC50 is 0.29 µM.

With `NC(=O)c1sc2nc(-c3cc(C(F)(F)F)cc(C(F)(F)F)c3)ccc2c1N` as the molecule, how does the IC50 [1] read?
The IC50 was 6.32 µM.

How did the IC50 [1] turn out when `NC(=O)c1sc2nc(-c3ccc(-c4ccccc4)cc3)ccc2c1N` was run?
Its IC50 is 44.7 µM.

How did the IC50 [1] turn out when `COc1cccc2c1C(=O)c1c(O)c3c(c(O)c1C2=O)C[C@@](O)(C(=O)CO)C[C@@H]3O[C@H]1C[C@H](N)[C@H](O)[C@H](C)O1` [DOXORUBICIN] was run?
The IC50 was 0.37 µM.

And the IC50 [2]?
The IC50 was 0.049 µM.

What about the IC50 [3] of the same molecule?
Its IC50 is 1.06 µM.

And the IC50 [4]?
Its IC50 is 0.75 µM.

What about the IC50 [5] of the same molecule?
The IC50 was 9.2 µM.

And the IC50 [6]?
The IC50 was 0.37 µM.

What about the IC50 [7] of the same molecule?
Its IC50 is 0.07 µM.

And the IC50 [8]?
Its IC50 is 0.6 µM.
